{"data": "Measured values of several laboratories", "cell line": "A549", "observed": "cell growth or viability", "note": "Compare with care: the assays were run in different laboratories."}
{"SMILES": "CC(C)[C@H](NC(=O)[C@H](Cc1c[nH]cn1)NC(=O)[C@H](Cc1c[nH]c2ccccc12)NC(=O)[C@H](Cc1c[nH]cn1)NC(=O)[C@H](C)NC(=O)[C@H](CCCCN)NC(=O)[C@H](Cc1c[nH]c2ccccc12)NC(=O)[C@H](Cc1c[nH]c2ccccc12)NC(=O)[C@H](CCCNC(=N)N)NC(=O)[C@H](Cc1c[nH]c2ccccc12)NC(=O)[C@H](CCCNC(=N)N)NC(=O)[C@@H](N)CCCNC(=N)N)C(=O)N[C@@H](Cc1c[nH]c2ccccc12)C(N)=O", "assay": "MTT", "conditions": "24 h", "IC50": "240 µM"}
{"SMILES": "[C-]#[O+].[C-]#[O+].[C-]#[O+].[C-]#[O+].[C-]#[O+].[C-]#[O+].[C-]#[O+].[C-]#[O+].[C-]#[O+].[C-]#[O+].[Mn].[Mn]", "assay": "MTT", "conditions": "48 h", "IC50": "20.9 µM"}
{"SMILES": "CC(C)C[C@H](NC(=O)[C@H](CC(C)C)NC(=O)[C@H](CCCCN)NC(=O)[C@H](CCCCN)NC(=O)[C@H](Cc1ccccc1)NC(=O)[C@H](CC(C)C)NC(=O)[C@H](CCCCN)NC(=O)[C@H](CCCCN)NC(=O)[C@H](CC(C)C)NC(=O)[C@H](CC(C)C)NC(=O)[C@H](CCCCN)NC(=O)[C@@H](N)CCCNC(=N)N)C(=O)N[C@@H](CCCCN)C(N)=O", "assay": "MTT", "conditions": "24 h", "IC50": "20 µM"}
{"SMILES": "CC[C@@]1(O)C(=O)OCc2c1cc1n(c2=O)Cc2cc3ccccc3nc2-1", "assay": "SRB", "conditions": "48 h", "IC50": "0.06 µM"}
{"SMILES": "CC(C)C[C@H](NC(=O)[C@H](CCCCN)NC(=O)CN)C(=O)N[C@@H](C)C(=O)N[C@@H](CCCCN)C(=O)N[C@@H](CCCCN)C(=O)N[C@@H](CC(C)C)C(=O)N[C@@H](Cc1ccccc1)C(=O)N[C@@H](CCCCN)C(=O)N[C@@H](CCCCN)C(=O)N[C@@H](CC(C)C)C(=O)N[C@@H](CCCCN)C(=O)N[C@@H](Cc1ccc(O)cc1)C(N)=O", "assay": "MTT", "conditions": "24 h", "IC50": "356 µM"}
{"SMILES": "N.N.[Cl][Pt][Cl]", "assay": "MTT", "conditions": "48 h", "IC50": "46.4 µM"}
{"SMILES": "CC(C)[C@@H]1NC(=O)[C@@H](CCCNC(=N)N)NC(=O)[C@H]([C@@H](C)O)NC(=O)[C@@H](CCN)NC(=O)[C@H](Cc2ccccc2)NC(=O)[C@@H](Cc2ccccc2)NC1=O", "assay": "ATP luminescence", "IC50": "> 100 µM"}
{"SMILES": "N.N.[Cl][Pt][Cl]", "IC50": "1.2 µM"}
{"SMILES": "C[C@H](NC(=O)[C@H](Cc1c[nH]cn1)NC(=O)[C@H](Cc1c[nH]c2ccccc12)NC(=O)[C@H](CCCCN)NC(=O)[C@H](Cc1c[nH]c2ccccc12)NC(=O)[C@H](Cc1c[nH]c2ccccc12)NC(=O)[C@H](CCCNC(=N)N)NC(=O)[C@H](Cc1c[nH]c2ccccc12)NC(=O)[C@H](Cc1c[nH]cn1)NC(=O)[C@@H](N)CCCNC(=N)N)C(=O)N[C@@H](CCCNC(=N)N)C(=O)N[C@@H](Cc1c[nH]c2ccccc12)C(=O)N[C@@H](Cc1c[nH]c2ccccc12)C(N)=O", "assay": "MTT", "conditions": "24 h", "IC50": "49 µM"}
{"SMILES": "c1ccc([Se][Au]=[c]2n(C3CCCCC3)ccn2C2CCCCC2)cc1", "assay": "crystal violet", "IC50": "0.9 µM"}
{"SMILES": "CC[C@H](C)[C@H](NC(=O)[C@H](CC(C)C)NC(=O)[C@H](CCCCN)NC(=O)[C@H](CCCCN)NC(=O)[C@H](CC(C)C)NC(=O)[C@H](CCCNC(=N)N)NC(=O)[C@H](CCCCN)NC(=O)[C@@H](N)CC(C)C)C(=O)N[C@@H](CCCCN)C(=O)N[C@@H](CCCCN)C(=O)N[C@@H](CC(C)C)C(=O)N[C@@H](CCCNC(=N)N)C(=O)N[C@@H](CCCCN)C(N)=O", "assay": "MTT", "conditions": "24 h", "IC50": "100 µM"}
{"SMILES": "CC(C)[C@@H]1NC(=O)[C@@H](CCCNC(=N)N)NC(=O)[C@H]([C@@H](C)O)NC(=O)[C@@H](CCCNC(=N)N)NC(=O)[C@H](Cc2ccccc2)NC(=O)[C@@H](Cc2ccccc2)NC1=O", "assay": "ATP luminescence", "IC50": "61.7 µM"}
{"SMILES": "CC(C)C[C@H](NC(=O)[C@@H]1CCCN1C(=O)[C@H](Cc1ccc(O)cc1)NC(=O)[C@H](CCCCN)NC(=O)[C@H](CCCCN)NC(=O)[C@H](CS)NC(=O)[C@H](CC(C)C)NC(=O)[C@H](CCCCN)NC(=O)[C@H](CCCCN)NC(=O)[C@H](Cc1ccccc1)NC(=O)[C@H](CC(C)C)NC(=O)[C@H](CCCCN)NC(=O)[C@@H](N)CCCNC(=N)N)C(N)=O", "assay": "MTT", "conditions": "24 h", "IC50": "258 µM"}
{"SMILES": "CC(C)C[C@H](NC(=O)[C@H](CO)NC(=O)[C@H](CO)NC(=O)CNC(=O)[C@@H]1CCCN1C(=O)[C@H](Cc1ccc(O)cc1)NC(=O)[C@H](CC(C)C)NC(=O)[C@H](CO)NC(=O)[C@H](CS)NC(=O)[C@H](CC(C)C)NC(=O)[C@@H](N)CC(C)C)C(=O)O", "assay": "MTT", "conditions": "72 h", "IC50": "> 100 µM"}
{"SMILES": "COC(=O)c1cc(C(C)=NNc2nc(-c3ccc(S(=O)(=O)F)cc3)cs2)ccc1O", "assay": "MTT", "conditions": "96 h", "IC50": "65 µM"}
{"SMILES": "O=C1c2ccccc2-c2c3c(cc4ccnc1c24)OCO3", "assay": "MTT", "conditions": "75 h", "IC50": "19.8 µM"}
{"SMILES": "CC1=CC(=O)c2c(O)cccc2C1=O", "assay": "MTT", "IC50": "13.6 µM"}
{"SMILES": "N.N.O=C([O-])C1(C(=O)[O-])CCC1.[Pt+2]", "assay": "MTT", "conditions": "48 h", "IC50": "197 µM"}
{"SMILES": "N.N.[Cl][Pt][Cl]", "assay": "MTT", "conditions": "72 h", "IC50": "50.8 µM"}
